Results taken from ChEMBL document CHEMBL3259717, “Synthetic calanolides with bactericidal activity against replicating and nonreplicating Mycobacterium tuberculosis” (J Med Chem, 2014).
Values after ≈ are worked out from the molar mass of the structure shown. Active and inactive are the calls of the source. The rule behind the calls is not given here.

Tests used:
[1] = Cytotoxicity against human HepG2 cells assessed as decrease in ATP signal after 2 days by CellTiter-Glo assay; assay type: cell-based; details: read-out: LD50
In short: (§1)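 HepG2 in DMEM with 10% FBS, pyruvate, glutamine, HEPES and nonessential amino acids, seeded 3000 cells/well in 384-well plates. Compound for 2 days at 1% final DMSO. ATP read by CellTiter-Glo luminescence. LD50 = 50% drop in ATP signal vs DMSO. SI = LD50/MIC90 against replicating Mtb.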

[2] = system: Mycobacterium tuberculosis; test: Antibacterial activity against replicating form of wild type Mycobacterium tuberculosis H37Rv assessed as growth inhibition after 7 days by high-throughput screening assay; assay type: functional; details: 168 h
In short: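 Wild-type H37Rv in 7H9 with glycerol, tyloxapol, ADN, in 96-well plates. Set up as the 384-well screen: OD580 0.01 start, compound in DMSO, 7 days at 37 °C, 20% O2, 5% CO2. OD580 read; MIC90 = 90% growth inhibition vs DMSO control.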

[3] = system: Mycobacterium tuberculosis; test: Antibacterial activity against non-replicating form of wild type Mycobacterium tuberculosis H37Rv assessed as growth inhibition after 3 days by high-throughput screening assay; assay type: functional; details: 72 h
[4] = Selectivity index, ratio of LD50 for human HepG2 cells to MIC90 for replicating form of Mycobacterium tuberculosis H37Rv; assay type: toxicity, cell-based; details: read-out: Selectivity Index; in short: as §1
[5] = system: Mycobacterium tuberculosis; test: Bactericidal activity against replicating form of wild type Mycobacterium tuberculosis H37Rv assessed as reduction of log10CFU at 0.6 ug/mL after 7 to 8 days; assay type: functional
In short: (§2)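 Wild-type Mtb single-cell suspension at OD 0.01 (R) or 0.1 (NR, in NR medium, 1% O2) in 96-well plates with compound for 7 days. Serial dilution in 7H9-ADN, plated on 7H11 agar with glycerol and OADC for CFU.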

[6] = system: Mycobacterium tuberculosis; test: Bactericidal activity against non-replicating form of wild type Mycobacterium tuberculosis H37Rv assessed as reduction of log10CFU at 0.6 ug/mL after 7 to 8 days; assay type: functional; in short: as §2
[7] = system: Mycobacterium tuberculosis; test: Bactericidal activity against wild type Mycobacterium tuberculosis H37Rv infected in IFN-gamma-stimulated primary human monocyte-derived macrophages assessed as reduction of log10CFU at 1 ug/mL incubated for 7 days followed by compound washout measured after 3 weeks; assay type: functional
In short: (§3)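 Monocytes from healthy donors isolated by CD14 selection. Differentiated 2 weeks in 40% human plasma with 0.5 ng/mL GM-CSF and TNF-alpha, 10% O2. Then 5 ng/mL IFN-gamma overnight, infected with wild-type Mtb at MOI 0.1. Compound added at 24 h, 1% DMSO final, 7 days. Viability inspected visually; lysed in 0.55% Triton-X and plated on 7H11/OADC for CFU.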

[8] = system: Mycobacterium tuberculosis; test: Antimycobacterial activity against replicating form of Mycobacterium tuberculosis infected in African green monkey Vero cells assessed as growth inhibition; assay type: functional
[9] = Cytotoxicity against African green monkey Vero cells; assay type: cell-based; details: chlorocebus sabaeus, read-out: LD50 (the source's name)
[10] = Selectivity index, ratio of LD50 for African green monkey Vero cells to MIC for replicating form of Mycobacterium tuberculosis infected in African green monkey Vero cells; assay type: toxicity, cell-based; details: read-out: Selectivity Index
[11] = system: Mycobacterium tuberculosis; test: Bactericidal activity against wild type Mycobacterium tuberculosis H37Rv infected in IFN-gamma-stimulated primary human monocyte-derived macrophages assessed as reduction of log10CFU incubated for 7 days followed by compound washout measured after 3 weeks; assay type: functional; in short: as §3
[12] = Genotoxicity in mouse lymphoma cells; assay type: toxicity, cell-based
[13] = system: Mycobacterium tuberculosis; test: Bactericidal activity against wild type Mycobacterium tuberculosis H37Rv infected in IFN-gamma-stimulated primary human monocyte-derived macrophages assessed as reduction of log10CFU at 30 times MIC incubated for 7 days followed by compound washout measured after 3 weeks; assay type: functional; in short: as §3
[14] = system: Mycobacterium tuberculosis; test: Antibacterial activity against replicating form of Mycobacterium tuberculosis MC2 6220 assessed as growth inhibition after 7 days by high-throughput screening assay; assay type: functional; details: MC2 6220, 168 h
In short: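 Attenuated Mtb mc26220 ΔpanCDΔlysA in 7H9 with glycerol, tyloxapol, OADC, casein amino acids, 240 μg/mL L-lysine, 24 μg/mL pantothenate. Mid-log cells diluted to OD580 0.01 in 384-well plates, compound in DMSO, 7 days at 37 °C, 20% O2, 5% CO2. OD580 read; MIC90 = 90% growth inhibition vs DMSO.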

[15] = system: Mycobacterium tuberculosis; test: Antibacterial activity against non-replicating form of Mycobacterium tuberculosis MC2 6220 assessed as growth inhibition after 3 days by high-throughput screening assay; assay type: functional; details: MC2 6220, 72 h
In short: (§4)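 Log-phase mc26220 washed in PBS/tyloxapol, resuspended in Sauton's-based NR medium (butyrate, 0.5 mM NaNO2, pH 5.0) at OD580 0.1. Compound exposure 3 days at 37 °C, 1% O2, 5% CO2. Then R medium added (5-fold dilution), 7 days outgrowth at 20% O2. OD580 read; MIC90 = 90% inhibition vs DMSO.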

[16] = system: Mycobacterium tuberculosis; test: Antibacterial activity against non-replicating form of Mycobacterium tuberculosis MC2 6220 assessed as growth inhibition after 7 days by high-throughput screening assay; assay type: functional; details: MC2 6220, 168 h; in short: as §4
[17] = Selectivity index, ratio of LD50 for human HepG2 cells to MIC90 for replicating form of Mycobacterium tuberculosis mc'2 6220; assay type: toxicity, cell-based; details: read-out: Selectivity Index; in short: as §1
Escherichia coli = test: Bactericidal activity against Escherichia coli at <= 25 ug/mL after 6 to 18 hrs; assay type: functional, organism-based
In short: (§5)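 Log-phase cultures in their own media (M. smegmatis 7H9/glycerol/tyloxapol; E. coli, P. aeruginosa LB; S. aureus Mueller-Hinton; C. albicans YM) diluted to OD 0.01 in 96-well plates. Compound or DMSO added. Incubated 8−48 h with shaking at 37 °C (Candida at 30 °C). OD600 read.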

Staphylococcus aureus = test: Bactericidal activity against Staphylococcus aureus ATCC 29213 at <= 25 ug/mL after 6 to 18 hrs; assay type: functional, organism-based; in short: as §5
Pseudomonas aeruginosa = test: Bactericidal activity against Pseudomonas aeruginosa PAO1 at <= 25 ug/mL after 6 to 18 hrs; assay type: functional, organism-based; in short: as §5
Candida albicans = test: Fungicidal activity against Candida albicans at <= 25 ug/mL after 6 to 18 hrs; assay type: functional, organism-based; in short: as §5
[18] = system: Mycolicibacterium smegmatis; test: Antibacterial activity against Mycobacterium smegmatis assessed as growth inhibition at 10 ug/mL after 24 to 48 hrs relative to control; assay type: functional; details: read-out: GI; in short: as §5

| SMILES | CC50 at 48 h [1] [µg/mL] | MIC90 [2] [µg/mL] | MIC90 [3] [µg/mL] | selectivity ratio [4] | MIC90 [14] [µg/mL] | MIC90 [15] [µg/mL] | selectivity ratio [17] | further results |
| --- | --- | --- | --- | --- | --- | --- | --- | --- |
| CCCc1cc(=O)oc2c1c1c(c3oc([N+](=O)[O-])cc32)C=CC(C)(C)O1 | 3 (≈ 8.44 µM) | 0.3 (≈ 0.844 µM) | 0.6 (≈ 1.69 µM) | 8 |  |  |  | log10cfu [5]: 3.1; log10cfu [6]: 2.6; log10cfu [7]: 1.8 |
| Cc1cc(=O)oc2c1c1c(c3oc([N+](=O)[O-])cc32)C=CC(C)(C)O1 | 1 (≈ 3.06 µM) | 0.08 (≈ 0.244 µM) | 0.2 (≈ 0.611 µM) | 16 |  |  |  |  |
| CCCc1cc(=O)oc2c3c(cc(OCCN4CCOCC4)c12)O[C@@H]([N+](=O)[O-])[C@@H]3O | 0.8 (≈ 1.9 µM) | 0.08 (≈ 0.19 µM) | 0.08 (≈ 0.19 µM) | 10 |  |  |  |  |
| CCCc1cc(=O)oc2c3c(c4c(c12)OC(C)(C)C=C4)O[C@H](C)[C@@H](C)[C@@H]3O [CALANOLIDE A] |  |  |  |  |  |  |  | MIC [8]: 3.1 µg/mL (≈ 8.37 µM); CC50 [9]: 7.6 µg/mL (≈ 20.5 µM); selectivity ratio [10]: 2.4 |
| CCCc1cc(=O)oc2c1c(OCCN1CCOCC1)cc1oc([N+](=O)[O-])cc12 | 10 (≈ 24.9 µM) | 0.08 (≈ 0.199 µM) | 0.2 (≈ 0.497 µM) | 125 |  |  |  | log10cfu [11]: 1; Activity [12]: Non-toxic |
| CCCc1cc(=O)oc2c1c(OCc1ccc(F)cc1)cc1oc([N+](=O)[O-])cc12 | > 100 | 0.6 (≈ 1.51 µM) | 3 (≈ 7.55 µM) | > 160 |  |  |  | log10cfu [11]: 1; Activity [12]: Non-toxic |
| CCCc1cc(=O)oc2c3c(cc(OCCN4CCOCC4)c12)O[C@H]([N+](=O)[O-])[C@H]3O | 2 (≈ 4.76 µM) | 0.08 (≈ 0.19 µM) | 0.08 (≈ 0.19 µM) | 20 |  |  |  |  |
| CO[C@H]1/C=C/O[C@@]2(C)Oc3c(C)c(O)c4c(O)c(c(/C=N/N5CCN(C)CC5)c(O)c4c3C2=O)NC(=O)/C(C)=C\C=C\[C@H](C)[C@H](O)[C@@H](C)[C@@H](O)[C@@H](C)[C@H](OC(C)=O)[C@@H]1C [RIFAMPIN] |  |  |  |  |  |  |  | log10cfu [13]: 1 |
| CCCc1cc(=O)oc2cc(OCC=C(C)C)c3c(c12)OC(C)(C)C=C3 | > 18 |  |  |  | > 18 | > 18 |  | MIC90 [16]: 2 µg/mL (≈ 5.64 µM) |
| CCCc1cc(=O)oc2cc(OCCN3CCCCC3)c3c(c12)OC(C)(C)C=C3 | > 20 |  |  |  | > 20 | > 20 |  | MIC90 [16]: 7 µg/mL (≈ 17.6 µM) |
| CCCc1cc(=O)oc2c3c(cc(OCCN4CCOCC4)c12)O[C@H]([N+](=O)[O-])[C@H]3C(C)C (racemic) | > 22 |  |  |  | 22 (≈ 49.3 µM) | > 22 | > 1 |  |
| CCCc1cc(=O)oc2c1c(OCCN1CCOCC1)cc1oc([N+](=O)[O-])c(COC(C)=O)c12 | < 0.3 |  |  |  | 1 (≈ 2.11 µM) | 3 (≈ 6.32 µM) | < 0.3 |  |
| CCCc1cc(=O)oc2c3c(c4c(c12)OC(C)(C)C=C4)O[C@H]([N+](=O)[O-])[C@H]3O (relative stereo) | 3 (≈ 8.04 µM) |  |  |  | < 0.2 | < 0.2 | > 11 |  |
| CCCc1cc(=O)oc2c1c1c(c3oc([N+](=O)[O-])cc32)CCC(C)(C)O1 | > 50 | 0.6 (≈ 1.68 µM) | 1 (≈ 2.8 µM) | > 80 |  |  |  | log10cfu [5]: 2.6; log10cfu [6]: 2.1; Activity (Escherichia coli): inactive; Activity (Staphylococcus aureus): inactive; Activity (Pseudomonas aeruginosa): inactive; Activity (Candida albicans): inactive; inhibition of growth at 10 µg/mL [18]: 20%; log10cfu [11]: 2 |
| CCCc1cc(=O)oc2c3c(cc(OCCN4CCOCC4)c12)OC(C)([N+](=O)[O-])C3O (racemic) | > 100 |  |  |  | 100 (≈ 230 µM) | 100 (≈ 230 µM) | > 1 |  |
| CC1(C)C=Cc2c(c3c(CN4CCSCC4)cc(=O)oc3c3cc([N+](=O)[O-])oc23)O1 | 1 (≈ 2.33 µM) |  |  |  | < 0.3 | < 0.3 | > 5 |  |
| CCCc1cc(=O)oc2c1c1c(c3oc([N+](=O)[O-])cc32)C=CC(c2ccccc2)O1 (centres undefined) | 3 (≈ 7.44 µM) |  |  |  | 20 (≈ 49.6 µM) | 6 (≈ 14.9 µM) | 0.1 |  |
| CCCc1cc(=O)oc2c1c(OCCN1CCCC1)cc1oc([N+](=O)[O-])cc12 | 1 (≈ 2.59 µM) |  |  |  | < 0.2 | < 0.2 | > 5 |  |
| CCCc1cc(=O)oc2cc(N(C)C)c3c(c12)OC(C)(C)C=C3 | > 16 |  |  |  | > 16 | > 16 |  | MIC90 [16]: 2 µg/mL (≈ 6.38 µM) |
| CN1CCN(Cc2cc(=O)oc3c2c2c(c4oc([N+](=O)[O-])cc43)C=CC(C)(C)O2)CC1 | 3 (≈ 7.05 µM) | 0.08 (≈ 0.188 µM) | 0.3 (≈ 0.705 µM) | 31 |  |  |  |  |
| Cc1c(F)c(=O)oc2c1c1c(c3oc([N+](=O)[O-])cc32)CCC(C)(C)O1 | > 50 |  |  |  | 0.8 (≈ 2.3 µM) | 2 (≈ 5.76 µM) | > 64 |  |
| CCc1c(F)c(=O)oc2c1c1c(c3oc([N+](=O)[O-])cc32)C=CC(C)(C)O1 | > 25 | 0.6 (≈ 1.67 µM) | 1 (≈ 2.78 µM) | > 40 |  |  |  |  |
